Assay results reported in ChEMBL document CHEMBL4251662, “Alkyl indole-based cannabinoid type 2 receptor tools: Exploration of linker and fluorophore attachment” (Eur J Med Chem, 2018).
Activity calls are given as the source filed them. No cut-off for these calls is given here.

Assays:
[1] = molecular target: Proprotein convertase subtilisin/kexin type 9 (Homo sapiens) (UniProt Q8NBP7); assay: Inhibition of PCSK9 (unknown origin)
[2] = molecular target: T1, Free fatty acid receptor 4 (Homo sapiens) (UniProt Q5NUL3); assay: Agonist activity at GPR120 (unknown origin); assay type: functional
T1 sequence (whole entry): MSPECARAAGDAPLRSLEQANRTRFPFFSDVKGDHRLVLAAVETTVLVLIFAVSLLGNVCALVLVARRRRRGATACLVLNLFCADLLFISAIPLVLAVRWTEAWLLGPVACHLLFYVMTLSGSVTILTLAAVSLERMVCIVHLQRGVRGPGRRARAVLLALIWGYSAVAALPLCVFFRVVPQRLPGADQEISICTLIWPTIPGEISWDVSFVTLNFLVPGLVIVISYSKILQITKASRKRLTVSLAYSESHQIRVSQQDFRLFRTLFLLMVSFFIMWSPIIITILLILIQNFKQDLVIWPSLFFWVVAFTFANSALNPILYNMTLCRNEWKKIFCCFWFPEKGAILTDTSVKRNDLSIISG

[3] = molecular target: Interleukin-17A (Homo sapiens) (UniProt Q16552); assay: Inhibition of IL-17 (unknown origin) assessed as disruption of IL-17 protein-protein interaction
Sequence of Interleukin-17A (Homo sapiens) (Q16552 whole entry): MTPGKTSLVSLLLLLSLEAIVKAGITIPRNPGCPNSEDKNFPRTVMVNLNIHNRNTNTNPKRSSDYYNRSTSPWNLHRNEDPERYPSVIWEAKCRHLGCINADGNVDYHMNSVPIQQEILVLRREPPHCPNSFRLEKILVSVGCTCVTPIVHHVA

Leishmania donovani = assay: Growth inhibition of Leishmania donovani; assay type: functional, organism-based
[4] = molecular target: Potassium voltage-gated channel subfamily KQT member 2 (Homo sapiens) (UniProt O43526); assay: Agonist activity at KCNQ2 (unknown origin)
Sequence of Potassium voltage-gated channel subfamily KQT member 2 (Homo sapiens) (O43526 whole entry): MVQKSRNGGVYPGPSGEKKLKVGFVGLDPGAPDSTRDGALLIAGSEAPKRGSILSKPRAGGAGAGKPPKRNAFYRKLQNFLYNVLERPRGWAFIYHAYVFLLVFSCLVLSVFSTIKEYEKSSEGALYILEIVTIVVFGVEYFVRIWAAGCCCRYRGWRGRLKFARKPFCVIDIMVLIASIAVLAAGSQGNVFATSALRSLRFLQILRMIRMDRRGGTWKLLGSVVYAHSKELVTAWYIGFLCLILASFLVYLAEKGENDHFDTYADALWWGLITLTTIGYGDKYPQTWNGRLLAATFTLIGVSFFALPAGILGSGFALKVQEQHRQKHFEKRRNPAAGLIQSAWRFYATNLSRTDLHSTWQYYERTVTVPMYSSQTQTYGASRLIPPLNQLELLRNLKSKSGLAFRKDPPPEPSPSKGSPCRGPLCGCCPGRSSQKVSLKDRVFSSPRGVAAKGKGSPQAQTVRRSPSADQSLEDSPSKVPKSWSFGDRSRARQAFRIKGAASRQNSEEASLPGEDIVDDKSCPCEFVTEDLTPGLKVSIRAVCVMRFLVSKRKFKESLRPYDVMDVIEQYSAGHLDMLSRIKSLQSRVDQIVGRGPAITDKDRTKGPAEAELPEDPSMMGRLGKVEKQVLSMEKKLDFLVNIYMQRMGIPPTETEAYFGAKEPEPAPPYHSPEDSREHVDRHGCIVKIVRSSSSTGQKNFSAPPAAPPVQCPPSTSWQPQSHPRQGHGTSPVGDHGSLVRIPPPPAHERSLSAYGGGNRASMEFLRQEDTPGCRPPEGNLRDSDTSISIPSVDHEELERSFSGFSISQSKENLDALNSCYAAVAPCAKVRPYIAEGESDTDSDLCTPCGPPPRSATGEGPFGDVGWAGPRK

[5] = molecular target: T2, Potassium voltage-gated channel subfamily KQT member 3 (Homo sapiens) (UniProt O43525); assay: Agonist activity at KCNQ3 (unknown origin)
T2 sequence (whole entry): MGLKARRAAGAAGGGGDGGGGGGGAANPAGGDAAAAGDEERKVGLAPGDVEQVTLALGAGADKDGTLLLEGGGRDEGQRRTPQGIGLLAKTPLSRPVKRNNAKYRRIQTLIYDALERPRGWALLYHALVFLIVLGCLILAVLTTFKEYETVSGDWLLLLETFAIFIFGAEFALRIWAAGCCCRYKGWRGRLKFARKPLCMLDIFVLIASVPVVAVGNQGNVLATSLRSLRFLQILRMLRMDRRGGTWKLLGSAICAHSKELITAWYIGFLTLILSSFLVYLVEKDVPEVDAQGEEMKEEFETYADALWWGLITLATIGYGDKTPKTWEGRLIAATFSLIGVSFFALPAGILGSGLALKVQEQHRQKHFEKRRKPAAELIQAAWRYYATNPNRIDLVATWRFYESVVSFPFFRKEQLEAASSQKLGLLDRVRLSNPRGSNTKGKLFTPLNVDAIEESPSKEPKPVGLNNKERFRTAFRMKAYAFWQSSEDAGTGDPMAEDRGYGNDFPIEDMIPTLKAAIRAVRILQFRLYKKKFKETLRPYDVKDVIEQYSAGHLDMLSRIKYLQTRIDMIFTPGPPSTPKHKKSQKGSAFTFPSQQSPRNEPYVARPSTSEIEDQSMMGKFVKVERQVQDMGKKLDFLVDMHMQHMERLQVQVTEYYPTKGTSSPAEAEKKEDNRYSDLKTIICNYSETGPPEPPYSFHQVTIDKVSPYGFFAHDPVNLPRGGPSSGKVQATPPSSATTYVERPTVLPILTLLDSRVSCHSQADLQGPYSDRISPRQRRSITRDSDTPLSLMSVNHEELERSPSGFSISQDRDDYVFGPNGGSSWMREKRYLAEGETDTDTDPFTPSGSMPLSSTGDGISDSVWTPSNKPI

[6] = molecular target: T3, Nicotinamide N-methyltransferase (Homo sapiens) (UniProt P40261); assay: Inhibition of NNMT (unknown origin)
T3 sequence (whole entry): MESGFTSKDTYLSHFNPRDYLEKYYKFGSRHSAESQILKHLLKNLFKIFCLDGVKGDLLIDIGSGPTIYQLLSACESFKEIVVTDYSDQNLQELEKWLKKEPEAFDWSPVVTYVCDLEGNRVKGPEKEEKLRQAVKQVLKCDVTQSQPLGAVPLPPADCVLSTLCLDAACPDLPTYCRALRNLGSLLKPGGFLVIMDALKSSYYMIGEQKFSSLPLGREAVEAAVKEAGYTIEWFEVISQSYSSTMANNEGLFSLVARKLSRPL

Cannabinoid receptor 2 [7] = molecular target: T4, Cannabinoid receptor 2 (Homo sapiens, UniProt P34972); assay: Displacement of [3H]CP55,940 from N-terminal HA-tagged human CB2 receptor expressed in HEK293 cell membranes at 10 uM after 1 hr by microbeta scintillation counting method relative to control
T4 sequence (P34972 whole entry): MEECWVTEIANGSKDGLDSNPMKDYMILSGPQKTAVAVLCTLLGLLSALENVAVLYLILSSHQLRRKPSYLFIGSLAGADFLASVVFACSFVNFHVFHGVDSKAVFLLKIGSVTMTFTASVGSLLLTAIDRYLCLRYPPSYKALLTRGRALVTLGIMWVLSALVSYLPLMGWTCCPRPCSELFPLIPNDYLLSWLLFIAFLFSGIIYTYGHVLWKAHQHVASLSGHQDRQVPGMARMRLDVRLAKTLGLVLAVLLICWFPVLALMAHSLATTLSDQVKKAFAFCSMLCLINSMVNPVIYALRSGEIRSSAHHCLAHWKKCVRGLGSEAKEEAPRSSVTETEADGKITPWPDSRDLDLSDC
In short: (§1)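 Single-point competition screen against [3H]CP55,940 in HEK293 cells over-expressing 3HA-tagged hCB2 or hCB1. Compounds giving more than 50% displacement went on to full concentration-response curves.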

Cannabinoid receptor 2 [8] = molecular target: T4, Cannabinoid receptor 2; assay: Displacement of [3H]CP55,940 from N-terminal HA-tagged human CB2 receptor expressed in HEK293 cell membranes after 1 hr by microbeta scintillation counting method; conditions: read-out: Ki
Cannabinoid receptor 1 [9] = molecular target: T5, Cannabinoid receptor 1 (Homo sapiens, UniProt P21554); assay: Displacement of [3H]CP55,940 from N-terminal HA-tagged human CB1 receptor expressed in HEK293 cell membranes at 10 uM after 1 hr by microbeta scintillation counting method relative to control; in short: as §1
T5 sequence (P21554 whole entry): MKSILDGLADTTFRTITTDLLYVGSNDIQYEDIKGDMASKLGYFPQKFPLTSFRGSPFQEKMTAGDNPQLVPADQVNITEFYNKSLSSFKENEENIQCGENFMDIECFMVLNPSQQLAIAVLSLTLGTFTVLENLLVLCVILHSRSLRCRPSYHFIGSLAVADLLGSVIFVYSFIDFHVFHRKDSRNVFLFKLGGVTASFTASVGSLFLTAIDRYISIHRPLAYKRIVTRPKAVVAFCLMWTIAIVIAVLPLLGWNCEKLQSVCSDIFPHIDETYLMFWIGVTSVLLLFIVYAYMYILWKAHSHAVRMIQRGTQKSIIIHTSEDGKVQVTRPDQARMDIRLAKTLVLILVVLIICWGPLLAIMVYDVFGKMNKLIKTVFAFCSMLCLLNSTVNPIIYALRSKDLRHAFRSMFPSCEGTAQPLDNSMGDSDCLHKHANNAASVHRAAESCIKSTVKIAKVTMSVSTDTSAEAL

Cannabinoid receptor 1 [10] = molecular target: T5, Cannabinoid receptor 1; assay: Displacement of [3H]CP55,940 from N-terminal HA-tagged human CB1 receptor expressed in HEK293 cell membranes after 1 hr by microbeta scintillation counting method; conditions: read-out: Ki
Cannabinoid receptor 2 [11] = molecular target: T4, Cannabinoid receptor 2; assay: Agonist activity at N-terminal HA-tagged human CB2 receptor expressed in HEK293 cells transfected with YFP-Epac-RLuc assessed as decrease in forskolin-stimulated cAMP level by BRET assay; assay type: functional, cell-based
In short: (§2)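 BRET cAMP biosensor read-out in HEK293 cells expressing HA-tagged human CB1 or CB2, with forskolin stimulation (5 µM). Concentration-response curves; area-under-curve values normalised to forskolin alone = 100% and basal = 0%. EC50 taken for agonists and IC50 for inverse agonists. Mean of at least three independent experiments, each point in duplicate.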

Cannabinoid receptor 2 [12] = molecular target: T4, Cannabinoid receptor 2; assay: Agonist activity at N-terminal HA-tagged human CB2 receptor expressed in HEK293 cells transfected with YFP-Epac-RLuc assessed as decrease in forskolin-stimulated cAMP level by BRET assay relative to control; assay type: functional, cell-based; in short: as §2
Cannabinoid receptor 1 [13] = molecular target: T5, Cannabinoid receptor 1; assay: Agonist activity at N-terminal HA-tagged human CB1 receptor expressed in HEK293 cells transfected with YFP-Epac-RLuc assessed as decrease in forskolin-stimulated cAMP level by BRET assay relative to control; assay type: functional, cell-based; in short: as §2
Cannabinoid receptor 2 [14] = molecular target: T4, Cannabinoid receptor 2; assay: Agonist activity at N-terminal HA-tagged human CB2 receptor expressed in HEK293 cells transfected with YFP-Epac-RLuc assessed as decrease in forskolin-stimulated cAMP level at 10 uM by BRET assay; assay type: functional, cell-based
In short: (§3)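 Single-concentration screen at 10 µM in CB receptor-expressing HEK293 cells, run with and without CP55,940 as reference agonist. Forskolin-stimulated cAMP read by BRET biosensor. A fall in cAMP is scored as agonism and a rise as inverse agonism.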

Cannabinoid receptor 1 [15] = molecular target: T5, Cannabinoid receptor 1; assay: Agonist activity at N-terminal HA-tagged human CB1 receptor expressed in HEK293 cells transfected with YFP-Epac-RLuc assessed as decrease in forskolin-stimulated cAMP level at 10 uM by BRET assay; assay type: functional, cell-based; in short: as §3
HEK293 [16] = assay: Effect on forskolin-stimulated cAMP level in HEK293 cells at 10 uM by BRET assay relative to control; assay type: ADME, cell-based; conditions: human, hek293, 10 µM
In short: (§4)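 Wild-type HEK293 cells lacking transfected receptor, tested at 10 µM and 1 µM. Forskolin-stimulated cAMP measured by BRET as a check that responses are receptor-mediated.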

HEK293 [17] = assay: Effect on forskolin-stimulated cAMP level in HEK293 cells at 1 uM by BRET assay relative to control; assay type: ADME, cell-based; conditions: human, hek293, 1 µM; in short: as §4

Sequence of Proprotein convertase subtilisin/kexin type 9 (Homo sapiens) (Q8NBP7 31-152 limits assumed): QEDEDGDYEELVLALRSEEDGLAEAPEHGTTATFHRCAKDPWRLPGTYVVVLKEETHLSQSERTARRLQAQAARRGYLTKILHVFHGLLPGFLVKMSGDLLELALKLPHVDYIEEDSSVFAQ
Sequence of Proprotein convertase subtilisin/kexin type 9 (Homo sapiens) (Q8NBP7 153-692 limits assumed): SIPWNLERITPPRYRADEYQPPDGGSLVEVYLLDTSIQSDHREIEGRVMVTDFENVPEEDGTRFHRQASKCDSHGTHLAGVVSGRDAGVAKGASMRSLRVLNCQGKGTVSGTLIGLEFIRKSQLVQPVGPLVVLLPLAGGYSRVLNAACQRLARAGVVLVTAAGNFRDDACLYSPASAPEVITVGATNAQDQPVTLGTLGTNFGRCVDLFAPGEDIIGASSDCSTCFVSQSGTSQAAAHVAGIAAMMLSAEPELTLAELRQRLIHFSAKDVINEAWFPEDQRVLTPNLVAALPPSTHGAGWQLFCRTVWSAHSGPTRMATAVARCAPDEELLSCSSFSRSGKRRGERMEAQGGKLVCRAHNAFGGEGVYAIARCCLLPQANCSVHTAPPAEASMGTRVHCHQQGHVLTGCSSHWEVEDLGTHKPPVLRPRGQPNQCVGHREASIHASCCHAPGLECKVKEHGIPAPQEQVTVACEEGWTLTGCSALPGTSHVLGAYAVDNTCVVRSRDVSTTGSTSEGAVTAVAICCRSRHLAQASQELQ

Compound | inhibition [1] | Activity [2] | inhibition [3] | growth inhibition (GI) (Leishmania donovani) | Activity [4] | Activity [5] | inhibition [6] | inhibition (Cannabinoid receptor 2 [7]) | Ki (Cannabinoid receptor 2 [8]) | inhibition (Cannabinoid receptor 1 [9]) | Ki (Cannabinoid receptor 1 [10]) | EC50 (Cannabinoid receptor 2 [11]) | Emax (Cannabinoid receptor 2 [12]) | Emax (Cannabinoid receptor 1 [13]) | Activity (Cannabinoid receptor 2 [14]) | Activity (Cannabinoid receptor 1 [15]) | Activity (HEK293 [16]) | Activity (HEK293 [17])
COc1ccc(C(=O)c2cn(CC3CCOCC3)c3c(OCc4ccccc4)cccc23)cc1 | inactive | inactive | inactive | inactive | inactive | inactive | inactive | – | – | – | – | – | – | – | – | – | – | –
COc1ccc(C(=O)c2cn(CC3CCOCC3)c3c(OCC(=O)O)cccc23)cc1 | – | – | – | – | – | – | – | > 50% | 582 nM | > 50% | > 10 µM | > 10000 nM | 84.9% | 80.5% | Active | Active | 102.8% | 104.5%
O=C(c1cccc2ccccc12)c1cn(CC2CCOCC2)c2ccc(OCc3ccccc3)cc12 | inactive | inactive | inactive | inactive | inactive | inactive | inactive | – | – | – | – | – | – | – | – | – | – | –
COc1ccc(C(=O)c2cn(CC3CCOCC3)c3ccc(OCC(=O)O)cc23)cc1 | – | – | – | – | – | – | – | > 50% | 1660 nM | > 50% | > 10 µM | 70.2 nM | 57.4% | 60.4% | Active | Active | 100.1% | 98.8%
COc1ccc(C(=O)c2cn(CCN3CCOCC3)c3ccc(O)cc23)cc1 | – | – | – | – | – | – | – | > 50% | 747 nM | > 50% | > 10 µM | 5.4 nM | 67.5% | 70.4% | Active | Active | 105.2% | 101.9%
COc1ccc(C(=O)c2cn(CC3CCOCC3)c3ccc(OCc4ccccc4)cc23)cc1 | inactive | inactive | inactive | inactive | inactive | inactive | inactive | – | – | – | – | – | – | – | – | – | – | –
O=C(c1cccc2ccccc12)c1cn(CC2CCOCC2)c2ccc(O)cc12 | inactive | inactive | inactive | inactive | inactive | inactive | inactive | > 50% | 275 nM | > 50% | 0.824 µM | 14.7 nM | 64.4% | 52.4% | Active | Active | 108.1% | 95%
O=C(c1cn(CCN2CCOCC2)c2ccc(O)cc12)C1CCCCC1 | – | – | – | – | – | – | – | > 50% | 895 nM | > 50% | > 10 µM | 18.6 nM | 74.1% | 74.3% | Active | Active | 105.1% | 105.9%
COc1ccc(C(=O)c2cn(CC3CCOC3)c3ccc(OCc4ccccc4)cc23)cc1 (stereo unspecified) | inactive | inactive | inactive | inactive | inactive | inactive | inactive | – | – | – | – | – | – | – | – | – | – | –
O=C(c1cccc2ccccc12)c1cn(CCN2CCOCC2)c2ccc(O)cc12 | – | – | – | – | – | – | – | > 50% | 169 nM | > 50% | 2.84 µM | 8.7 nM | 77.4% | 54.6% | Active | Active | 118.7% | 101.9%
